In brackets after ≈: the same amount, converted by molar mass.
Legend:
[1] = AUC (0 to last) in healthy human plasma at 800 mg, po administered as single dose measured after 120 hrs; type: ADME, organism-based; design: dose 800 mg, route oral, time 0 - last
How it was run: (§1)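 Healthy adults (6 per dose group) received a single oral suspension after an 8-h fast, with food withheld 4 h. EDTA blood was drawn predose to 120 h. Plasma was protein-precipitated with ACN and assayed by LC-MS/MS (clarithromycin internal standard; range 1–1,000 ng/ml). AUC0-last was computed by linear-up/log-down trapezoid; AUC0-∞ added Clast/λz. Values are noncompartmental means.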

[2] = Renal clearance in healthy human at 400 mg, po administered as single dose measured after 48 hrs; type: ADME, organism-based, Kidney; details: in vivo, read-out: CL_renal (converted)
How it was run: (§2)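 Healthy adults (6 active per dose) got a single oral suspension dose after an 8-h fast, with food withheld 4 h. Urine over 0–48 h in intervals and serial EDTA plasma were assayed by validated LC-MS/MS, with plasma calibration from 1 to 1,000 ng/ml. CLR = Ae0-48 (urine volume × concentration summed) divided by plasma AUC0-48.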

Homo sapiens [3] = assay: Renal clearance in healthy human assessed as cumulative amount excreted in urine at 400 mg, po administered as single dose measured after 48 hrs; type: ADME, organism-based; details: in vivo
How it was run: (§3)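 Healthy adults (6 per dose) received a single fasted oral suspension dose. Urine was collected predose and over 0–2, 2–4, 4–6, 6–8, 8–12, 12–24 and 24–48 h intervals, volumes were recorded, and aliquots were stored at −20°C. Samples were assayed by LC-MS/MS. Ae0-48 is the summed volume × concentration over all intervals; the mean was reported.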

[4] = Elimination rate constant in healthy human plasma at 1200 mg, po administered as single dose measured after 120 hrs; type: ADME, organism-based
[5] = Tmax in healthy human plasma at 100 mg, po administered as single dose measured after 120 hrs; type: ADME, organism-based
How it was run: (§4)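 Fasted healthy adults (n = 6 per group) took one oral suspension dose. Plasma was sampled from predose through 0.25–120 h postdose and measured by validated LC-MS/MS (lower limit 1 ng/ml). Tmax was read directly from observed concentration–time data using actual sampling times and reported as median with range.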

[6] = Renal clearance in healthy human at 800 mg, po administered as single dose measured after 48 hrs; type: ADME, organism-based, Kidney; details: in vivo, read-out: CL_renal (converted); how it was run: as §2
[7] = Elimination rate constant in healthy human plasma at 800 mg, po administered as single dose measured after 120 hrs; type: ADME, organism-based
[8] = Renal clearance in healthy human assessed as cumulative fraction excreted unchanged in urine at 400 mg, po administered as single dose measured after 48 hrs; type: ADME, organism-based; details: read-out: Fraction Recovered in urine
How it was run: (§5)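 Urine collected predose and over 0–2, 2–4, 4–6, 6–8, 8–12, 12–24 and 24–48 h after a single oral suspension dose, given after an 8-h fast with no food for 4 h after. Volumes measured, stored at −20°C, EDP-420 quantified by LC-MS/MS. fe0-48 = Ae0-48/dose × 100%, where Ae0-48 is the sum of volume × concentration over the intervals. Six active subjects per dose.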

[9] = Apparent volume of distribution in healthy human plasma at 400 mg, po administered as single dose measured after 120 hrs; type: ADME, organism-based
[10] = Half life in healthy human plasma at 800 mg, po administered as single dose measured after 120 hrs; type: ADME, organism-based
Homo sapiens [11] = assay: Renal clearance in healthy human assessed as cumulative amount excreted in urine at 1200 mg, po administered as single dose measured after 48 hrs; type: ADME, organism-based; details: in vivo; how it was run: as §3
Homo sapiens [12] = assay: Toxicity in healthy human assessed as changes in physical parameters signs at 100 to 1200 mg, po administered as single dose; type: organism-based; details: in vivo
[13] = Apparent oral clearance in healthy human plasma at 200 mg, po administered as single dose measured after 120 hrs; type: ADME, organism-based
How it was run: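 Single oral suspension dose in fasted healthy adults (6 per group). Plasma was collected to 120 h and measured by LC-MS/MS (1–1,000 ng/ml). Apparent oral clearance was dose divided by AUC0-∞ (noncompartmental, linear-up/log-down trapezoid extrapolated with Clast/λz); the mean was reported.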

[14] = AUC (0 to infinity) in healthy human plasma at 200 mg, po administered as single dose measured after 120 hrs; type: ADME, organism-based; design: dose 200 mg, route oral, time infinity; how it was run: as §1
[15] = Renal clearance in healthy human assessed as cumulative fraction excreted unchanged in urine at 800 mg, po administered as single dose measured after 48 hrs; type: ADME, organism-based; details: read-out: Fraction Recovered in urine; how it was run: as §5
Homo sapiens [16] = assay: Toxicity in healthy human assessed as changes in ECG parameters signs at 100 to 1200 mg, po administered as single dose; type: organism-based; details: in vivo
Homo sapiens [17] = assay: Toxicity in healthy human assessed as incidence of elevated hepatic transaminase levels at 100 to 1200 mg, po administered as single dose; type: organism-based; details: in vivo
How it was run: (§6)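 Randomized, double-blind, placebo-controlled single ascending dose study with eight subjects per group (6 drug, 2 placebo of microcrystalline cellulose). Subjects were fasted before dosing. Safety labs were done at 120 h, with a full chemistry panel also at 72 and 96 h for the top dose. Final evaluation on day 8–10, with adverse events recorded.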

Homo sapiens [18] = assay: Renal clearance in healthy human assessed as cumulative amount excreted in urine at 200 mg, po administered as single dose measured after 48 hrs; type: ADME, organism-based; details: in vivo; how it was run: as §3
[19] = Tmax in healthy human plasma at 200 mg, po administered as single dose measured after 120 hrs; type: ADME, organism-based; how it was run: as §4
[20] = Cmax in healthy human plasma at 800 mg, po administered as single dose measured after 120 hrs; type: ADME, organism-based; design: dose 800 mg, route oral
How it was run: (§7)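 Healthy adults (n = 6 per dose) took a single oral suspension fasted (8 h before, 4 h after). Plasma was sampled from 0.25 to 120 h postdose and quantified by validated LC-MS/MS after acetonitrile precipitation (LLOQ 1 ng/ml). Cmax was read directly from observed concentration–time data; the group mean was reported.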

Homo sapiens [21] = assay: Toxicity in healthy human assessed as changes in prothrombin time at 100 to 1200 mg, po administered as single dose; type: organism-based; details: in vivo; how it was run: as §6
Homo sapiens [22] = assay: Toxicity in healthy human assessed as changes in gamma-glutamyl transpeptidase level at 100 to 1200 mg, po administered as single dose; type: organism-based; details: in vivo; how it was run: as §6
[23] = Renal clearance in healthy human at 1200 mg, po administered as single dose measured after 48 hrs; type: ADME, organism-based, Kidney; details: in vivo, read-out: CL_renal (converted); how it was run: as §2
Streptococcus pneumoniae = assay: Antimicrobial activity against Streptococcus pneumoniae; type: functional
[24] = Cmax in healthy human plasma at 200 mg, po administered as single dose measured after 120 hrs; type: ADME, organism-based; design: dose 200 mg, route oral; how it was run: as §7
[25] = Renal clearance in healthy human assessed as cumulative fraction excreted unchanged in urine at 100 mg, po administered as single dose measured after 48 hrs; type: ADME, organism-based; details: read-out: Fraction Recovered in urine
How it was run: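 After a single oral fasted suspension dose in healthy adults (6 per group), urine was collected in intervals to 48 h and measured by LC-MS/MS. fe0-48 = Ae0-48 (summed interval volume × concentration) / dose × 100%; the mean was reported.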

Streptococcus pyogenes = assay: Antimicrobial activity against Streptococcus pyogenes; type: functional
[26] = Tmax in healthy human plasma at 800 mg, po administered as single dose measured after 120 hrs; type: ADME, organism-based; how it was run: as §4
[27] = AUC (0 to last) in healthy human plasma at 400 mg, po administered as single dose measured after 120 hrs; type: ADME, organism-based; design: dose 400 mg, route oral, time 0 - last; how it was run: as §1
[28] = Renal clearance in healthy human at 200 mg, po administered as single dose measured after 48 hrs; type: ADME, organism-based, Kidney; details: in vivo, read-out: CL_renal (converted); how it was run: as §2
[29] = Apparent volume of distribution in healthy human plasma at 200 mg, po administered as single dose measured after 120 hrs; type: ADME, organism-based

Which results are given for CC[C@H]1OC(=O)[C@H](C)C(=O)[C@H](C)[C@@H](O[C@@H]2O[C@H](C)C[C@H](N(C)C)[C@H]2O)[C@@]2(C)C[C@@H](C)/C(=N\C(C)=O)[C@H](C)[C@@H](OC/C(=N\OCc3ccc(-n4cccn4)nc3)CO2)[C@]1(C)O [MODITHROMYCIN]?
AUC(0-t) at 120 h [1]: 33400 ng·h/mL; CL renal at 48 h [2]: 58 mL/min; Amount Recovered in urine (Homo sapiens [3]): 41.9 mg; k el at 120 h [4]: 9.56e-06 s⁻¹; Tmax [5]: 1.75 h; CL renal at 48 h [6]: 57.5 mL/min; k el at 120 h [7]: 1.09e-05 s⁻¹; dose excreted at 48 h [8]: 10.5%; Vd/F [9]: 635 L; half-life [10]: 17.6 h; Amount Recovered in urine (Homo sapiens [11]): 70.1 mg; Activity (Homo sapiens [12]): Non-toxic; CL/F [13]: 432 mL/min; AUC(0-inf) [14]: 7710 ng·h/mL; dose excreted at 48 h [15]: 11.4%; Activity (Homo sapiens [16]): Non-toxic; Activity (Homo sapiens [17]): 23%; Amount Recovered in urine (Homo sapiens [18]): 24.5 mg; Tmax [19]: 2.5 h; Cmax [20]: 1070 ng/mL; Activity (Homo sapiens [21]): Non-toxic; Activity (Homo sapiens [22]): Non-toxic; CL renal at 48 h [23]: 41.3 mL/min; MIC (Streptococcus pneumoniae): 0.25 µg/mL (≈ 0.297 µM); Cmax [24]: 360 ng/mL; dose excreted at 48 h [25]: 8.57%; Ratio (Streptococcus pyogenes): 32; Tmax [26]: 4.26 h; AUC(0-t) at 120 h [27]: 14300 ng·h/mL; CL renal at 48 h [28]: 60.3 mL/min; Vd/F [29]: 589 L
